Source: PubChem BioAssay
Only some compounds are listed: those with a hit (about 2.5% of all), similar ones and a draw of the others.
Pemphigus Ab inh: inhibitors of pemphigus antibody binding to human desmoglein-3; P32926; DSG3-coupled beads, scFv-anti-DSG3-GFP binding, flow cytometry; hits give low values; binding (percent of control), % at 10 µM; actives 0.48% (n = 310,000);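 active = binding more than 3 SD below its plate's average and above zero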;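 note: hits lower antibody fragment binding to DSG3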
DNMT1 inh: inhibitors of human DNMT1; P26358; DNMT1 molecular beacon, Hinp1I cleavage, fluorescence; inhibition (reported as % activation of signal), % at 10 µM; actives 0.83% (n = 360,000); AID 588458; in the data active = inhibition above about 50%
UHRF1 binding: UHRF1 methyl-DNA binding inhibition; Q96T88; UHRF1 binding to methylated oligo, TR-FRET; inhibition, % at 4.4 µM; actives 0.75% (n = 370,000); in the data active = inhibition above about 21%;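 note: UHRF1 SRA domain binding a hemimethylated CpG hairpin DNA probe; 0% = median of test compound wells and 100% = reference inhibitor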
SUMO1 PPI mod: modulators of human SUMO1-mediated protein-protein interactions. P63165. SUMO1 binding to a labelled peptide, TR-FRET, 1 h. inhibition, % at 20 µM. actives 0.33% (n = 360,000). AID 602429; in the data active = inhibition above about 37%
NS3 helicase inh: blocks Hepatitis C virus NS3 helicase unwinding; inhibition, % at 10.9 µM; actives 0.56% (n = 290,000); NS3 helicase DNA unwinding, Cy5 molecular beacon fluorescence;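 active = inhibition above the mean of all tested compounds plus 3 SD, set per campaign, cut at about 35% in these data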;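 note: 0% = DMSO wells and 100% = thioflavine S control wells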
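test system = hepatitis C virus NS3 helicase domain fragment enzyme | reagent = annealed dual-labelled DNA beacon duplex, ATP-started | times = 1 h at 25 °C | detection = Cy5 fluorescence, 0 and 60 min reads | read-out basis = percent inhibition from t60/t0 fluorescence ratio | control set = DMSO and thioflavine S | replication = one well per compound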
MBD2 DNA inh: MBD2-methylated oligo binding inhibition | TR-FRET, MBD2 binding to methylated oligonucleotide | inhibition, % at 4.4 µM | actives 0.31% (n = 370,000) | AID 686964; in the data active = inhibition above about 13%
DNMT1 inh conf: confirmation of human DNMT1 inhibitors. inhibition, % at 10 µM. shares compounds with DNMT1 inh. AID 602385. DNMT1 molecular beacon HinP1I cleavage, fluorescence. actives 8% (n = 2,300);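 active = average inhibition of at least 30% in the single-concentration confirmation test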
DNMT1 interf: beacon fluorescence artifact counter-screen. shares compounds with DNMT1 inh. DNMT1 molecular beacon spectral interference counterscreen, fluorescence 485/520. activation (fluorescence interference), % at 10 µM. actives 1% (n = 2,300);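 active = activation of at least 30% at 10 µM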;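 note: DNMT1 catalytic domain with a HinP1I cleavage step and a FAM/dabcyl DNA beacon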
* hit, by the source's call; x = no result shown.

SMILES	Pemphigus Ab inh	DNMT1 inh	UHRF1 binding	SUMO1 PPI mod	NS3 helicase inh	MBD2 DNA inh	DNMT1 inh conf	DNMT1 interf
C=CC1=C(C(=O)O)N2C(=O)C(NC(=O)Cc3ccccc3)C2SC1 (stereo not drawn)	98	90*	-8	85*	6	-2	5	4
O=C(N/N=C/c1ccc([N+](=O)[O-])o1)C(=O)Nc1ccc(C(=O)O)cc1	97	-3	8	-24	-1	-6	x	x
O=[N+]([O-])c1ccc(/C=C/C2=NN(c3ccccc3)C(c3ccco3)C2)o1 (stereo not drawn)	180	75*	5	-16	8	-4	2	5
Cc1ccc2nc(-c3ccco3)c(CC3CCCCC3)n2c1	x	1	x	0	x	x	x	x
COc1cc(NC(=O)COC(=O)c2ccc(S(=O)(=O)N3CC(C)CC(C)C3)cc2)c(C)cc1[N+](=O)[O-] (stereo not drawn)	116	56*	x	10	-20	x	0	-1
O=C(Cc1ccc(S(=O)(=O)N2CCOCC2)s1)Nc1nc2c(s1)CCCC2	112	89*	14	22	23	7	10	2
O=C1c2ccccc2C(=O)c2c(NCc3cccnc3)cccc21	104	-4	-2	-20	2	1	x	x
O=C(COc1cccnc1[N+](=O)[O-])Nc1ncc(Cl)cc1Cl	100	83*	0	15	x	-2	3	-2
O=C(Nc1cccc([N+](=O)[O-])c1)c1cccc(C(=O)Nc2cccc([N+](=O)[O-])c2)c1	144	86*	0	70*	-12	1	27	2
COc1ccc(NC(=O)C2CCN(C(=O)c3ccco3)CC2)c(OC)c1	103	4	0	-3	4	2	x	x
CCn1c(SCC(=O)NCc2ccco2)nc2ccccc2c1=O	96	0	2	1	7	3	x	x
CC(=O)Nc1ccc2c(c1)nc(CCN1CCOCC1)n2C	x	1	2	-2	-5	0	x	x
COc1ccc(Cc2nnc(NC(=O)Nc3ccccc3)s2)cc1OC	105	-3	1	-3	5	9	x	x
C=CCn1c(SCc2nc3sc4c(c3c(=O)[nH]2)CCCC4)nc2ccccc2c1=O	124	55*	4	0	1	0	0	-9
O=C1C2C(C(=O)N1/N=C/c1cc([N+](=O)[O-])c(O)cc1O)C1C=CC2C12CC2 (stereo not drawn)	92	83*	15	12	22	2	7	-1
Cn1c(=O)c(Nc2ccc(O)cc2)c2c3c(cccc31)C(=O)c1ccccc1-2	78	62*	-14	-9	12	-1	12	8
CC(C)C[C@@H](CO)N(Cc1ccccc1)S(=O)(=O)N(Cc1ccccc1)[C@@H](CO)CC(C)C	104	-20	x	3	x	x	x	x
CSC1=N/C(=C\c2ccc(Br)o2)C(=O)S1	x	101*	14	14	20	1	-2	0
O=C(Nc1cccc(C2=NCCN2)c1)Nc1cccc(C2=NCCN2)c1	109	7	8	-31	x	0	x	x
N#Cc1c(/N=C/c2ccc(-c3ccccc3C(=O)O)o2)sc2c1CCCC2	106	52*	9	-8	3	2	3	5
Cc1ccc(C)c(S(=O)(=O)N2CCN(C(=O)/C=C/c3ccco3)CC2)c1	104	76*	-1	-1	x	-7	7	2
C=CCn1c(O)c(C2=c3ccccc3=NC2=O)c2ccccc21	96	13	1	-8	10	2	x	x
O=C1CC(NCC2CCCO2)C(=O)N1c1ccc(F)cc1 (stereo not drawn)	96	81*	18	5	2	-5	3	3
O=c1[nH]c(=O)n(CCc2ccc(F)cc2)c(O)c1C=NCc1ccc2c(c1)OCO2	x	78*	-3	0	1	-2	1	3
COCCNC(=S)N/N=C(\C)c1ccc(OC(F)F)cc1	103	62*	-2	-10	-3	3	0	3
SMILES	Pemphigus Ab inh	DNMT1 inh	UHRF1 binding	SUMO1 PPI mod	NS3 helicase inh	MBD2 DNA inh	DNMT1 inh conf	DNMT1 interf
Cc1cccc(C(=O)Nc2cccc(Br)c2)c1[N+](=O)[O-]	88	-4	-3	-1	-8	-4	x	x
COc1ccc(NC(=O)CSc2ccc3c4c(cccc24)C(=O)c2ccccc2-3)cc1	137	61*	-2	-10	-3	-2	5	1
O=C1C(Cl)=C(NCCCO)C(=O)c2ccccc21	x	-9	-19	-31	2	-17	x	x
Cc1ccc(-n2cccc2/C=C2/C(=N)N3C(=NC2=O)SN=C3S(C)(=O)=O)cc1	87	76*	0	-6	25	-1	19	2
CC(=O)Nc1ccc(C2=NN(C)C(=NCc3ccccc3)SC2)cc1	93	-14	-3	-11	-4	6	x	x
Cc1ccc(OCC2Cn3c(nc4c3c(=O)[nH]c(=O)n4C)O2)cc1 (stereo not drawn)	92	0	-3	1	7	2	x	x
Oc1ccccc1C=Nc1cccc2ccccc12	110	-8	0	0	5	4	x	x
O=C(Nc1ccccc1)C1CCCN1C(=O)NCc1ccccc1 (stereo not drawn)	94	1	-3	4	5	1	x	x
CN(C)CCCN1C(=O)c2cccc3c(Br)ccc(c23)C1=O	98	41	2	-20	14	10	x	x
Cc1ccc(-c2noc(Cn3nc(C(=O)O)c4ccccc4c3=O)n2)cc1	x	-1	2	-5	-6	3	x	x
O=C(c1coc(=O)c(Br)c1)N1CCOCC1	97	74*	-2	-6	-2	-2	0	0
O=C(Nc1ccc(Cl)cn1)c1cc2c(s1)-c1ccccc1OC2	88	56*	17	-6	-15	0	0	0
C(=N\Nc1nccc(-c2cccnc2)n1)/c1ccccc1	101	-3	1	-13	16	1	x	x
CC1=NOC(=O)/C1=C\c1ccc(-c2cc(Cl)ccc2Cl)o1	107	81*	0	48*	28	-3	4	-8
O=C(O)c1ccc(N/N=C/C=C/c2ccc([N+](=O)[O-])o2)cc1	112	72*	0	-41	5	-16	9	3
O=C(O)c1ccccc1C1=Nc2ccc(O)cc2Oc2cc(O)ccc21	100	55*	-1	6	-1	2	39*	45*
CCOC(=O)C1CCN(c2c(NCCCN3CCCCC3)c(=O)c2=O)CC1	86	93*	2	-2	0	0	4	2
Cc1nc(SCC(=O)N2CCNC2=O)c2ccccc2n1	122	6	-2	1	x	1	x	x
Cc1onc(-c2ccccc2)c1C(=O)OCc1nnc(-c2ccc([N+](=O)[O-])cc2)o1	106	-7	-2	-35	x	-1	x	x
